Values joined by “and” are separate entries in the source; they are usually repeats but may differ in a detail not shown here. Identical values can stand only once. Active and inactive are the calls of the source. The rule behind the calls is not given here.
Assays:
[1] = molecular target: T1, C-C chemokine receptor type 1 (Homo sapiens) (UniProt P32246); assay: Inverse agonist activity at human TEV protease site linked CCR1 expressed in human U20S cell membranes co-expressing Gal4-VP16 transcription factor assessed as decrease in basal activity after 90 mins in presence of 1 uM GDP by [35S]GTPgammaS binding assay relative to control; assay type: functional
T1 sequence (whole entry): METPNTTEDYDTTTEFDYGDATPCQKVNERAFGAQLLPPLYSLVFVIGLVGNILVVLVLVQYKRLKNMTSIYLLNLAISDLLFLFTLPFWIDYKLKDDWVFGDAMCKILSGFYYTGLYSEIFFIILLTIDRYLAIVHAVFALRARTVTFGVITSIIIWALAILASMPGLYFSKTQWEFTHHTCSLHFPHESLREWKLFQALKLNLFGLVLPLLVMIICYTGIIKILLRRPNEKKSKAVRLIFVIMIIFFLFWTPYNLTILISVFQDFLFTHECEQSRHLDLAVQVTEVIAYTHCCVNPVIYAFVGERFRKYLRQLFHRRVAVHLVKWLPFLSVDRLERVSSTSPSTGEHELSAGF
How it was run: (§1)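 Basal [35S]GTPγS binding on human CCR1 U2OS membranes (10 μg) with saponin, in Tris/MgCl2/NaCl/EDTA/0.05% BSA, pH 7.4, without chemokine. Compound was tested at 100 μM with GDP at 1, 10 or 20 μM. Preincubation was 30 min at 25 °C, then 90 min after adding 0.3 nM [35S]GTPγS. Filtration and scintillation read-out; decrease versus basal.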

[2] = molecular target: T2, C-C chemokine receptor type 2 (Homo sapiens, UniProt P41597); assay: Displacement of [3H]-CCR2-RA-[R] from human TEV protease site linked CCR2b expressed in human U20S cell membranes co-expressing Gal4-VP16 transcription factor after 120 mins by scintillation spectrometry
Target sequence in this assay (P41597 whole entry, the tested form may be a part): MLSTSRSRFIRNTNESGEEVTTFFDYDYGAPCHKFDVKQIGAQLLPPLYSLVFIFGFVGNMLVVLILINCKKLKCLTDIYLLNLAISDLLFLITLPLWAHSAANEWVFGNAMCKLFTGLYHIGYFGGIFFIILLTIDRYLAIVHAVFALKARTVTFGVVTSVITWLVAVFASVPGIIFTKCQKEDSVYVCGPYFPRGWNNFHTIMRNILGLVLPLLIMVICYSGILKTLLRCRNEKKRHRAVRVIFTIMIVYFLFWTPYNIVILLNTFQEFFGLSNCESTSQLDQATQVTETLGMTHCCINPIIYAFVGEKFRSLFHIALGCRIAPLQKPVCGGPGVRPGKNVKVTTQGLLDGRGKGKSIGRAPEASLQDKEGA

Homo sapiens = organism: Homo sapiens; assay: Selectivity ratio of IC50 for human TEV protease site linked CCR1 expressed in human U20S cell membranes co-expressing Gal4-VP16 transcription factor to IC50 for human TEV protease site linked CCR2b expressed in human U20S cell membranes co-expressing Gal4-VP16 transcription factor; assay type: cell-based
[3] = molecular target: T2, C-C chemokine receptor type 2; assay: (§2) Antagonist activity at human TEV protease site linked CCR2b expressed in human U20S cell membranes co-expressing Gal4-VP16 transcription factor assessed as reduction in CCL2-induced G-protein activation preincubated for 30 mins in presence of CCL2 followed by incubation of 90 mins by [35S]GTPgammaS binding assay; assay type: functional
How it was run: (§3)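 Stably transfected U2OS membranes (10 μg; human CCR1 or CCR2b) in 50 mM Tris-HCl pH 7.4 with 5 mM MgCl2, 100 mM NaCl, 1 mM EDTA, 0.05% BSA, 10 μM GDP and 10 μg saponin. Preincubated with graded compound plus 8 nM CCL3 (CCR1) or 20 nM CCL2 (CCR2), then 0.3 nM [35S]GTPγS for 90 min at 25 °C.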
Target sequence in this assay (P41597 whole entry, the tested form may be a part): as above

[4] = molecular target: T3, C-C chemokine receptor type 1 (Homo sapiens, UniProt P32246); assay: as §2, with “CCR1” for “CCR2b”, “CCL3-induced” for “CCL2-induced”, “CCL3” for “CCL2”; assay type: functional; how it was run: as §3
T3 sequence (P32246 whole entry): T1 sequence (whole entry)

[5] = molecular target: T2, C-C chemokine receptor type 2; assay: Displacement of [3H]-CCR2-RA-[R] from human TEV protease site linked CCR2b expressed in human U20S cell membranes co-expressing Gal4-VP16 transcription factor at 1 uM after 120 mins by scintillation spectrometry relative to control
Target sequence in this assay (P41597 whole entry, looked up, the tested form may be a part): as the sequence (P41597 whole entry, the tested form may be a part) above

[6] = molecular target: T3, C-C chemokine receptor type 1; assay: biochemical
[7] = molecular target: T1, C-C chemokine receptor type 1 (Homo sapiens); assay: Displacement of [3H]-CCR2-RA-[R] from human TEV protease site linked CCR1 expressed in human U20S cell membranes co-expressing Gal4-VP16 transcription factor at 1 uM after 120 mins by scintillation spectrometry relative to control
[8] = molecular target: T2, C-C chemokine receptor type 2; assay: Inverse agonist activity at human TEV protease site linked CCR2b expressed in human U20S cell membranes co-expressing Gal4-VP16 transcription factor assessed as decrease in basal activity at 100 uM after 90 mins in presence of GDP by [35S]GTPgammaS binding assay relative to control; assay type: functional
How it was run: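 Basal G-protein activation on human CCR2b U2OS membranes (10 μg) plus 10 μg saponin and 10 μM GDP, pH 7.4 Tris buffer with NaCl, EDTA and BSA, no CCL2. Compound preincubated 30 min at 25 °C, then 90 min with 0.3 nM [35S]GTPγS. Bound label measured after filtration; change from basal.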
Target sequence in this assay (P41597 whole entry, looked up, the tested form may be a part): as the sequence (P41597 whole entry, the tested form may be a part) above

[9] = molecular target: T1, C-C chemokine receptor type 1 (Homo sapiens); assay: Inverse agonist activity at human TEV protease site linked CCR1 expressed in human U20S cell membranes co-expressing Gal4-VP16 transcription factor assessed as decrease in basal activity at 100 uM after 90 mins in presence of 20 uM GDP by [35S]GTPgammaS binding assay relative to control; assay type: functional; how it was run: as §1
[10] = molecular target: T1, C-C chemokine receptor type 1 (Homo sapiens); assay: Inverse agonist activity at human TEV protease site linked CCR1 expressed in human U20S cell membranes co-expressing Gal4-VP16 transcription factor assessed as decrease in basal activity at 100 uM after 90 mins in presence of 10 uM GDP by [35S]GTPgammaS binding assay relative to control; assay type: functional; how it was run: as §1
[11] = molecular target: T1, C-C chemokine receptor type 1 (Homo sapiens); assay: Inverse agonist activity at human TEV protease site linked CCR1 expressed in human U20S cell membranes co-expressing Gal4-VP16 transcription factor assessed as decrease in basal activity at 100 uM after 90 mins in presence of 1 uM GDP by [35S]GTPgammaS binding assay relative to control; assay type: functional; how it was run: as §1

| SMILES | Ki ([2]; read-out: Ki) | inhibition [5] | Ki [6] | other results |
| --- | --- | --- | --- | --- |
| CC(=O)C1=C(O)C(=O)N(c2ccc(Br)cc2F)C1C1CCCCC1 (stereo not drawn) | 6 nM | – | – | Activity [1]: Active; Ratio IC50 (Homo sapiens): 19; IC50 ([3]; read-out: IC50): 30 nM; IC50 ([4]; read-out: IC50): 590 nM; IC50 ([4]; read-out: pIC50 (converted)): 550 nM |
| CC(=O)C1=C(O)C(=O)N(c2ccc(C)cc2)C1c1ccccc1 (stereo not drawn) | – | 39% | 162 nM | – |
| Cc1ccc(N2C(=O)C(O)=C(C(=O)C(C)(C)C)C2C2CCCCC2)cc1 (stereo not drawn) | 158 nM | – | 22 nM | Ki ([2]; read-out: pKi (converted)): 155 nM |
| CC(=O)C1=C(O)C(=O)N(c2ccc(C)cc2F)C1C1CCCCC1 (stereo not drawn) | 37 nM | – | 27.5 nM and 29 nM | – |
| CC(=O)C1=C(O)C(=O)N(c2ccc(C)cc2)C1c1ccc(Cl)cc1 (stereo not drawn) | 207 nM | – | 67 nM | – |
| CC(=O)C1=C(O)C(=O)N(c2ccccc2)C1C1CCCCC1 (stereo not drawn) | – | 45% | – | inhibition [7]: 42% |
| CC(=O)C1=C(O)C(=O)N(c2ccc(C)cc2)C1c1ccc(Br)cc1 (stereo not drawn) | 214 nM | – | 85.1 nM and 87 nM | – |
| CC(=O)C1=C(O)C(=O)N(c2ccc(C)cc2)C1c1cccc(Cl)c1 (stereo not drawn) | – | 19% | 198 nM | – |
| CCC(=O)C1=C(O)C(=O)N(c2ccc(C)cc2)C1C1CCCCC1 (stereo not drawn) | 104 nM | – | 30 nM | – |
| COc1ccc(N2C(=O)C(O)=C(C(C)=O)C2C2CCCCC2)cc1 (stereo not drawn) | 217 nM | – | 260 nM | Ki ([2]; read-out: pKi (converted)): 214 nM |
| O=C(C1=C(O)C(=O)N(c2ccc(Br)cc2F)C1C1CCCCC1)C1CC1 (stereo not drawn) | 15 nM | – | 5 nM | Activity [1]: Active; Imax [8]: 27%; Ratio IC50 (Homo sapiens): 3; IC50 ([3]; read-out: IC50): 330 nM; IC50 ([3]; read-out: pIC50 (converted)): 288 nM; IC50 ([4]; read-out: IC50): 950 nM; IC50 ([4]; read-out: pIC50 (converted)): 933 nM |
| CC(=O)C1=C(O)C(=O)N(c2cccc(F)c2)C1C1CCCCC1 (stereo not drawn) | – | 47% | – | inhibition [7]: 44% |
| Cc1ccc(N2C(=O)C(O)=C(C(=O)OC(C)C)C2C2CCCCC2)cc1 (stereo not drawn) | – | 6% | – | inhibition [7]: 36% |
| Cc1ccc(N2C(=O)C(O)=C(C(=O)C(C)C)C2C2CCCCC2)cc1 (stereo not drawn) | 316 nM | – | 40.7 nM and 42 nM | – |
| CC(=O)C1=C(O)C(=O)N(c2ccc(Br)cc2)C1C1CCCCC1 (stereo not drawn) | 17 nM | – | 24 nM | – |
| CC(=O)C1=C(O)C(=O)N(c2cccc(Cl)c2)C1C1CCCCC1 (stereo not drawn) | 239 nM | – | 525 nM and 541 nM | – |
| CC(=O)C1=C(O)C(=O)N(c2ccc(C)cc2)C1c1cccc(C)c1 (stereo not drawn) | – | 11% | – | inhibition [7]: 47% |
| CC(=O)C1=C(O)C(=O)N(c2ccc(C)cc2)C1C1CCCCCCC1 (stereo not drawn) | 170 nM | – | 57 nM | Ki ([2]; read-out: pKi (converted)): 162 nM |
| CC(=O)C1=C(O)C(=O)N(c2ccc(Cl)c(C)c2)C1C1CCCCC1 (stereo not drawn) | 9 nM | – | 31 nM | Activity [1]: Active; Ki ([2]; read-out: pKi (converted)): 8.13 nM; Ratio IC50 (Homo sapiens): 48; IC50 ([3]; read-out: IC50): 40 nM; IC50 ([3]; read-out: pIC50 (converted)): 33.9 nM; inhibition [9]: 25%; inhibition [10]: 26%; inhibition [11]: 22%; IC50 ([4]; read-out: IC50): 1940 nM; IC50 ([4]; read-out: pIC50 (converted)): 1860 nM |
| Cc1ccc(N2C(=O)C(O)=C(C(=O)C3CC3)C2C2CCCCC2)cc1 (stereo not drawn) | 160 nM | – | 18.2 nM and 19 nM | – |
| CCc1ccc(N2C(=O)C(O)=C(C(C)=O)C2C2CCCCC2)cc1 (stereo not drawn) | 66 nM | – | 168 nM | Ki ([2]; read-out: pKi (converted)): 64.6 nM |
| CCOC(=O)C1=C(O)C(=O)N(c2ccc(C)cc2)C1C1CCCCC1 (stereo not drawn) | – | 31% | 200 nM | – |
| CC(=O)C1=C(O)C(=O)N(c2ccc(C)cc2)C1C1CCCCCC1 (stereo not drawn) | 96 nM | – | 56 nM | – |

Now from value to molecule, other results behind:

| Ki ([2]; read-out: Ki) | inhibition [5] | Ki [6] | SMILES | other results |
| --- | --- | --- | --- | --- |
| – | 0% | – | COc1cccc(C2C(C(C)=O)=C(O)C(=O)N2c2ccc(C)cc2)c1 (stereo not drawn) | inhibition [7]: 28% |
| – | 37% | 77 nM | Cc1ccc(N2C(=O)C(O)=C(C(=O)c3ccccc3)C2C2CCCCC2)cc1 (stereo not drawn) | – |
| 158 nM | – | 31 nM | CCCCC(=O)C1=C(O)C(=O)N(c2ccc(C)cc2)C1C1CCCCC1 (stereo not drawn) | Ki ([2]; read-out: pKi (converted)): 155 nM |
| 144 nM | – | 29 nM | CCCC(=O)C1=C(O)C(=O)N(c2ccc(C)cc2)C1C1CCCCC1 (stereo not drawn) | Ki ([2]; read-out: pKi (converted)): 138 nM |
| 19 nM | – | 38.9 nM and 40 nM | CC(=O)C1=C(O)C(=O)N(c2ccc(Cl)cc2)C1C1CCCCC1 (stereo not drawn) | – |
| – | 36% | 195 nM and 198 nM | CC(=O)C1=C(O)C(=O)N(c2ccc(C)cc2)C1c1ccc(C)cc1 (stereo not drawn) | – |
| 81 nM | – | 56 nM | CC(=O)C1=C(O)C(=O)N(c2ccc(C)cc2)C1C1CCCCC1 (stereo not drawn) | – |
| – | 45% | 50 nM | O=C(C1=C(O)C(=O)N(c2ccc(Br)cc2F)C1c1cccc(Br)c1)C1CC1 (stereo not drawn) | Activity [1]: Active; Imax [8]: 58%; IC50 ([3]; read-out: IC50): 8770 nM; IC50 ([4]; read-out: IC50): 8640 nM; IC50 ([4]; read-out: pIC50 (converted)): 8510 nM |
| – | 19% | 181 nM | CC(=O)C1=C(O)C(=O)N(c2ccc(C)cc2)C1c1cccc(Br)c1 (stereo not drawn) | – |
| 92 nM | – | 138 nM and 144 nM | CC(=O)C1=C(O)C(=O)N(c2ccc(C(F)(F)F)cc2)C1C1CCCCC1 (stereo not drawn) | – |
| 18 nM | – | 43 nM | CC(=O)C1=C(O)C(=O)N(c2ccc(C)c(C)c2)C1C1CCCCC1 (stereo not drawn) | – |
| 216 nM | – | 65 nM | CC(=O)C1=C(O)C(=O)N(c2ccc(Br)cc2F)C1c1cccc(Br)c1 (stereo not drawn) | – |
| 305 nM | – | – | CC(=O)C1=C(O)C(=O)N(c2cccc(C(F)(F)F)c2)C1C1CCCCC1 (stereo not drawn) | Ki ([2]; read-out: pKi (converted)): 288 nM; inhibition [7]: 25% |
| 265 nM | – | 500 nM | CC(=O)C1=C(O)C(=O)N(c2cccc(C)c2)C1C1CCCCC1 (stereo not drawn) | – |
| – | 5% | 541 nM | COc1ccc(C2C(C(C)=O)=C(O)C(=O)N2c2ccc(C)cc2)cc1 (stereo not drawn) | – |
| 66 nM | – | 28 nM | O=C(C1=C(O)C(=O)N(c2ccc(Br)cc2F)C1C1CCCCC1)c1ccccc1 (stereo not drawn) | – |
| 57 nM | – | 47.9 nM and 49 nM | CC(=O)C1=C(O)C(=O)N(c2ccc(C)c(F)c2)C1C1CCCCC1 (stereo not drawn) | – |

Source: ChEMBL document CHEMBL4371011, “Pyrrolone Derivatives as Intracellular Allosteric Modulators for Chemokine Receptors: Selective and Dual-Targeting Inhibitors of CC Chemokine Receptors 1 and 2” (J Med Chem, 2018)
